Laboratory results: ChEMBL document CHEMBL2346582, “Guanidino anthrathiophenediones as G-quadruplex binders: uptake, intracellular localization, and anti-Harvey-Ras gene activity in bladder cancer cells” (J Med Chem, 2013)
Calls of active or inactive are those of the source. No cut-off for these calls is given here.

Key:
[1] = organism: Homo sapiens; assay: Thermal stabilization of human HRAS2 G-quadruplex FAM-CGGGGCGGGGCGGGGGCGGGGGCG-TAMRA DNA assessed as as change in melting temperature at 1:1 DNA:ligand ratio by FRET assay
Method in brief: (§1)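 FRET melting in 50 mM Tris-HCl pH 7.4 with an equimolar ligand:quadruplex ratio (r = 1). Conditions: NRAS RNA and hras-2 in 10 mM KCl; hras-1 in 100 mM KCl, with ΔTM taken from its second transition. Ramp 1 °C/min from 20 to 95 °C after 5 min equilibration. TM and ΔTM (±0.5 K) versus ligand-free quadruplex.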

[2] = organism: Homo sapiens; assay: Thermal stabilization of human NRAS G-quadruplex FAM-GGGAGGGGCGGGUCUGGG-TAMRA RNA assessed as melting temperature at 1:1 DNA:ligand ratio by FRET assay; method in brief: as §1
[3] = Binding affinity to human NRAS G-quadruplex FAM-GGGAGGGGCGGGUCUGGG-TAMRA RNA assessed as quenching of fluorescence emission by FRET titration assay
Method in brief: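 RNA quadruplex, 200 nM, dual-labelled with FAM and TAMRA, in 50 mM Tris-HCl pH 7.4, 10 mM KCl. Titrated with ligand at r = 1–5 ([ligand]/[quadruplex]). The fraction of bound quadruplex was calculated from quenching of fluorescence and fitted to the Hill equation to give KD.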

[4] = tested on: NIH3T3; assay: Cellular uptake in mouse NIH/3T3 cells assessed as accumulation in nucleoli at 2.5 uM after 4 hrs by propidium iodide staining-based confocal microscopic analysis; format: ADME, cell-based; settings: nih3t3, 4 h
Method in brief: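 NIH 3T3 cells on coverslips treated with 2.5 μM ligand for 2 or 4 h. Fixed with paraformaldehyde, DRP1 immunostained (FITC), nuclei stained with propidium iodide. Confocal imaging with 543 nm excitation of ligand fluorescence.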

[5] = tested on: NIH3T3; assay: Cellular uptake in mouse NIH/3T3 cells after 4 hrs by FACS flow cytometric analysis in presence of cytochalasin D; format: ADME, cell-based; settings: nih3t3, 4 h
[6] = tested on: NIH3T3; assay: Cellular uptake in mouse NIH/3T3 cells at 0.5 to 10 uM after 8 hrs by flow cytometric analysis; format: ADME, cell-based; settings: nih3t3, 8 h
Method in brief: (§2)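 Cells plated at 5 × 10^4 per well and treated next day with ligand at […] for 8 h. Then trypsinized, resuspended in PBS and analysed by flow cytometry (488 nm excitation, FL3 680 nm, log scale), at least 10,000 cells per sample. Uptake read from intrinsic ligand red fluorescence.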

[7] = tested on: T-24; assay: Cellular uptake in human T24 cells at 0.5 to 10 uM after 8 hrs by flow cytometric analysis; format: ADME, cell-based; settings: t-24, 8 h; method in brief: as §2
[8] = organism: Homo sapiens; assay: Thermal stabilization of human HRAS1 G-quadruplex FAM-TCGGGTTGCGGGCGCAGGGCACGGGCG-TAMRA DNA assessed as change in melting temperature at 1:5 DNA:ligand ratio by FRET assay
Method in brief: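 FRET melting of 200 nM dual-labelled quadruplex in 50 mM Tris-HCl with KCl (100 mM for htelo and hras-1, 10 mM for KRAS and hras-2). Ligand at r = 5 ([ligand]/[quadruplex]; hras-2 tabulated at r = 4). Samples held 5 min at 20 °C, then heated 1 °C/min to 95 °C. ΔTM is the TM with ligand minus TM without ligand (±0.5 K). For hras-1 both biphasic transitions are given.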

[9] = Binding affinity to human HRAS1 G-quadruplex FAM-TCGGGTTGCGGGCGCAGGGCACGGGCG-TAMRA DNA assessed as quenching of fluorescence emission by FRET titration assay
Method in brief: (§3)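 FRET titration of 200 nM oligonucleotide dual-labelled at its ends with carboxyfluorescein (donor) and tetramethylrhodamine (acceptor), in 50 mM Tris-HCl with KCl (100 mM for htelo and hras-1, 10 mM for KRAS and hras-2). Ligand binding quenches the emission, mainly the acceptor at 580 nm. The fraction of filled sites was fitted to the Hill equation to give apparent KD and the Hill coefficient.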

[10] = Binding affinity to human telomeric G-quadruplex FAM-TTAGGGTTAGGGTTAGGGTTAGGG-TAMRA DNA assessed as quenching of fluorescence emission by FRET titration assay; method in brief: as §3
[11] = tested on: T-24; assay: Binding affinity to wild type HRAS quadruplex DNA in human T24 cells assessed as reduction in gene expression compound treated for 24 hrs prior to transfection measured 72 hrs post transfection by dual-luciferase reporter gene assay relative to control; format: cell-based
[12] = tested on: T-24; assay: Binding affinity to interleukin-8 promoter DNA in human T24 cells at 0.5 to 5 uM treated for 24 hrs prior to transfection measured 72 hrs post transfection by dual-luciferase reporter gene assay relative to control; format: cell-based; settings: in the assay text read “5 uM” for “0.5 to 5 uM”
Method in brief: (§4)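 T24 cells pretreated 24 h with ligand (0.5, 2.5, 5 μM). Then co-transfected with jet-PEI: firefly reporter (250 ng/well), either HRAS promoter wild type, HRAS promoter with 4 point mutations in the quadruplex motifs, or IL-8 promoter, plus CMV-Renilla (10 ng/well). Dual-Glo read 72 h post-transfection. Firefly/Renilla expressed as T/C × 100 relative to untreated cells.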

[13] = tested on: HEK293; assay: Cell cycle arrest in human HEK293 cells expressing wild type HRAS assessed as accumulation at G2/M phase at 10 uM after 24 hrs by FACS analysis; format: functional, cell-based
Method in brief: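 HEK293 cells (wild-type HRAS) treated with ligand for 24 h. Ethanol-fixed, stained with propidium iodide/RNase A, and analysed by FACS (FL2) for G0/G1, S and G2/M fractions.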

[14] = tested on: HEK293; assay: Cytotoxicity against human HEK293 cells expressing wild type HRAS at 1 to 30 uM after 72 hrs by resazurin assay; format: cell-based; settings: HEK293, 72 h
Method in brief: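 Cells seeded at 3000 per well the day before treatment, grown in DMEM with 10% FBS. Ligand added at 1, 2.5, 5, 10, 20, 30 μM for 72 h. Viability measured by resazurin and expressed as % of untreated cells; mean of three independent measurements. IC50 is the concentration reducing proliferation by 50%.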

[15] = tested on: T-24; assay: Binding affinity to HRAS G-quadruplex DNA in human T24 cells assessed as reduction in p21HRAS level at 5 uM after 72 hrs by immunoblotting analysis relative to control; format: cell-based; parameters: scale not given: the % may be the effect or the level left
Method in brief: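 T24 cells treated with 5 μM ligand for 48 or 72 h. Lysates (30 μg) run on 12% SDS-PAGE and immunoblotted with monoclonal anti-HRAS and β-actin antibodies, with HRP detection. HRAS level = (p21HRAS/β-actin treated)/(p21HRAS/β-actin untreated) × 100.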

[16] = tested on: T-24; assay: Binding affinity to HRAS quadruplex DNA mutant in human T24 cells assessed as reduction in gene expression at 0.5 to 5 uM treated for 24 hrs prior to transfection measured 72 hrs post transfection by dual-luciferase reporter gene assay relative to control; format: cell-based; method in brief: as §4
[17] = tested on: T-24; assay: Binding affinity to wild type HRAS quadruplex DNA in human T24 cells assessed as reduction in gene expression at 0.5 to 5 uM treated for 24 hrs prior to transfection measured 72 hrs post transfection by dual-luciferase reporter gene assay relative to control; format: cell-based; parameters: scale not given: the % may be the effect or the level left; method in brief: as §4

**Q.** Which deltaTm [1] does the source give for `N=C(N)NCCNc1c2c(c(NCCNC(=N)N)c3sccc13)C(=O)c1ccccc1C2=O` here?
**A.** 3 K

**Q.** And the Tm [2]?
**A.** 82 °C

**Q.** And the Kd [3]?
**A.** 380 nM

**Q.** And the Drug uptake [4]?
**A.** Active

**Q.** What about the Drug uptake [5] of the same compound?
**A.** Active

**Q.** And the Drug uptake [6]?
**A.** Active

**Q.** And the Drug uptake [7]?
**A.** Active

**Q.** What about the deltaTm [8] of the same compound?
**A.** 12 K

**Q.** What about the Kd [9] of the same compound?
**A.** 340 nM

**Q.** What about the Kd [10] of the same compound?
**A.** 150 nM

**Q.** And the Activity [11]?
**A.** Dose-dependent effect

**Q.** And the Activity [12]?
**A.** inactive

**Q.** What about the Activity [13] of the same compound?
**A.** inactive

**Q.** And the IC50 [14]?
**A.** > 30 µM

**Q.** What about the Activity [15] of the same compound?
**A.** 20%

**Q.** What about the Activity [16] of the same compound?
**A.** inactive

**Q.** And the Activity [17]?
**A.** 25%

**Q.** Which results are given for `N=C(N)NCCCNc1c2c(c(NCCCNC(=N)N)c3sccc13)C(=O)c1ccccc1C2=O`?
**A.** deltaTm [1]: 3 K; Tm [2]: 88 °C; Kd [3]: 110 nM; Drug uptake [4]: Active; Drug uptake [5]: Active; Drug uptake [6]: Active; Drug uptake [7]: Active; deltaTm [8]: 19 K; Kd [9]: 300 nM; Kd [10]: 130 nM; Activity [11]: Dose-dependent effect; Activity [12]: inactive; Activity [13]: inactive; IC50 [14]: > 30 µM; Activity [15]: 20%; Activity [16]: inactive; Activity [17]: 50%

**Q.** For `N=C(N)NCCCNc1c2c(c(NCCNC(=N)N)c3sccc13)C(=O)c1ccccc1C2=O`, which deltaTm [1] is on record?
**A.** 3 K

**Q.** And the Tm [2]?
**A.** 88 °C

**Q.** And the Kd [3]?
**A.** 90 nM

**Q.** What about the Drug uptake [4] of the same compound?
**A.** Active

**Q.** What about the Drug uptake [5] of the same compound?
**A.** Active

**Q.** What about the Drug uptake [6] of the same compound?
**A.** Active

**Q.** What about the Drug uptake [7] of the same compound?
**A.** Active

**Q.** What about the deltaTm [8] of the same compound?
**A.** 16 K

**Q.** And the Kd [9]?
**A.** 280 nM

**Q.** And the Kd [10]?
**A.** 330 nM

**Q.** What about the Activity [11] of the same compound?
**A.** Dose-dependent effect

**Q.** And the Activity [12]?
**A.** inactive

**Q.** What about the Activity [13] of the same compound?
**A.** inactive

**Q.** What about the IC50 [14] of the same compound?
**A.** > 30 µM

**Q.** And the Activity [15]?
**A.** 20%

**Q.** And the Activity [16]?
**A.** inactive

**Q.** Which results are given for `N=C(N)NCCCNc1c2c(c(NCCNC(=N)N)c3ccsc13)C(=O)c1ccccc1C2=O`?
**A.** deltaTm [1]: 4 K; Tm [2]: 86 °C; Kd [3]: 120 nM; Drug uptake [5]: Active; Drug uptake [6]: Active; Drug uptake [7]: Active; deltaTm [8]: 13 K; Kd [9]: 360 nM; Kd [10]: 320 nM; Activity [11]: Dose-dependent effect; Activity [12]: inactive; Activity [13]: inactive; IC50 [14]: 20 µM; Activity [15]: 20%; Activity [16]: inactive; Activity [17]: 25%

**Q.** For `N=C(N)NCCCCNc1c2c(c(NCCCCNC(=N)N)c3sccc13)C(=O)c1ccccc1C2=O`, which deltaTm [1] is on record?
**A.** 7 K

**Q.** What about the Tm [2] of the same compound?
**A.** > 90 °C

**Q.** What about the Kd [3] of the same compound?
**A.** 60 nM

**Q.** What about the Drug uptake [4] of the same compound?
**A.** Active

**Q.** And the Drug uptake [5]?
**A.** Active

**Q.** What about the Drug uptake [6] of the same compound?
**A.** Active

**Q.** And the Drug uptake [7]?
**A.** Active

**Q.** What about the deltaTm [8] of the same compound?
**A.** 20 K

**Q.** What about the Kd [9] of the same compound?
**A.** 210 nM

**Q.** And the Kd [10]?
**A.** 180 nM

**Q.** And the Activity [11]?
**A.** Dose-dependent effect

**Q.** What about the Activity [12] of the same compound?
**A.** inactive

**Q.** And the Activity [13]?
**A.** inactive

**Q.** What about the IC50 [14] of the same compound?
**A.** > 30 µM

**Q.** What about the Activity [15] of the same compound?
**A.** 20%

**Q.** What about the Activity [16] of the same compound?
**A.** inactive

**Q.** What about the Activity [17] of the same compound?
**A.** 50%
